Source: article PMC6976987 (Molecular Genetics and Metabolism Reports, 2020)

Assays:
Safety assessments [1] = type: in vivo, human; details: concomitant dosing with eliglustat, N = 33
Method in brief: (§1)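 Open-label study in healthy adults. Safety was monitored after a single dose (Day 1), during multiple doses alone (Days 2–8), and during co-dosing (Days 9–15 with the CYP3A/P-gp inhibitor; Days 9–18 with the CYP2D6 inhibitor). Measures: treatment-emergent AEs, clinical labs, vital signs, physical exams, 12-lead ECG, 12 h continuous telemetry. An AE counted as treatment-related if possibly, probably or definitely related to study drug.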

Safety assessments [2] = type: in vivo, human
Method in brief: as §1

SMILES | subjects reporting AEs related to ketoconazole (Safety assessments [1]) [%] | subjects reporting AEs related to paroxetine (Safety assessments [2]; concomitant dosing with eliglustat, N = 35) [%] | subjects with moderate clinically significant increases in blood pressure (Safety assessments [2]; concomitant dosing, deemed probably related to paroxetine) [%]
CC(=O)N1CCN(c2ccc(OCC3COC(Cn4ccnc4)(c4ccc(Cl)cc4Cl)O3)cc2)CC1 (stereo not drawn) [ketoconazole] | 33.3 | – | –
Fc1ccc([C@@H]2CCNC[C@H]2COc2ccc3c(c2)OCO3)cc1 [paroxetine] | – | 71.4 | 17.1
